Measurements: ChEMBL document CHEMBL1154863 (J Nat Prod, 2010)
The source made the active and inactive calls.

Key:
[1] = tested on: Mus musculus; assay: Antinociceptive activity in sc dosed mouse after 5 mins by tail flick test; assay type: functional
How it was run: (§1)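 Mice, tail-flick by the D'Amour–Smith method. Baseline latency 2–4 s, 10 s cutoff. Tested 5 min after s.c. injection. Response expressed as %MPE = (test−control)/(10−control)×100. 8–12 mice per dose, at least four doses per dose-response curve.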

[2] = tested on: Mus musculus; assay: Effect on locomotory activity in sc dosed mouse assessed as change in spontaneous activity after 5 mins by photocell interruption readings; assay type: functional
How it was run: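 Mice placed in photocell activity cages 5 min after s.c. saline or analogue. Beam interruptions recorded over the next 10 min and expressed as photocell interruption counts.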

[3] = tested on: Mus musculus; assay: Effect on rectal body temperature in sc dosed mouse assessed as change in temperature after 30 mins by inducible hypothermia test; assay type: functional; conditions: 0.5 h
How it was run: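 Rectal temperature measured in mice with a thermistor probe inserted 24 mm, read before and 30 min after s.c. saline or analogue. Change from pre-treatment value calculated for each mouse.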

[4] = target: Neuronal acetylcholine receptor; alpha4/beta2 (Rattus norvegicus, UniProt P09483+P12390); assay: Displacement of [3H]epibatidine from alpha4beta2 nAChR in rat cerebral cortex after 4 hrs by scintillation counting; assay type: tissue-based
Sequence of Neuronal acetylcholine receptor; alpha4/beta2 (P09483 whole entry): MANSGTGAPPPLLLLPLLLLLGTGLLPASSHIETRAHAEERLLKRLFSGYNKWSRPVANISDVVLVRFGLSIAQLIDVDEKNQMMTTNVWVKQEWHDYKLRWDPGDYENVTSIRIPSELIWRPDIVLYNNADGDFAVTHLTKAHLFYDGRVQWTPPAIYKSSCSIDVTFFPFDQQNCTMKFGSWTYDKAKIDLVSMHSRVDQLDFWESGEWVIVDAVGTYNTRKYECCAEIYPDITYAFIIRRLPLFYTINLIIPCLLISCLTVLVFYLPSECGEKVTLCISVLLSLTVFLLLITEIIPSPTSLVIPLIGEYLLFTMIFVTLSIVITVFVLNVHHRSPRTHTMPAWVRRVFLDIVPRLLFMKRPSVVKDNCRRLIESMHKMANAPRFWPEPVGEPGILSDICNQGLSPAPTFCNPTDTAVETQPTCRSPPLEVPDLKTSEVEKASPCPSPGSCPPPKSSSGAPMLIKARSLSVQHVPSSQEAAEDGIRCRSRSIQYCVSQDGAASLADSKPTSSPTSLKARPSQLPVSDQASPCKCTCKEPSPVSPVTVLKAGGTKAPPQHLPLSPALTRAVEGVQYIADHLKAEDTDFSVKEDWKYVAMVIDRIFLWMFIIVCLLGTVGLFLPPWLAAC
Sequence of Neuronal acetylcholine receptor; alpha4/beta2 (P12390 whole entry): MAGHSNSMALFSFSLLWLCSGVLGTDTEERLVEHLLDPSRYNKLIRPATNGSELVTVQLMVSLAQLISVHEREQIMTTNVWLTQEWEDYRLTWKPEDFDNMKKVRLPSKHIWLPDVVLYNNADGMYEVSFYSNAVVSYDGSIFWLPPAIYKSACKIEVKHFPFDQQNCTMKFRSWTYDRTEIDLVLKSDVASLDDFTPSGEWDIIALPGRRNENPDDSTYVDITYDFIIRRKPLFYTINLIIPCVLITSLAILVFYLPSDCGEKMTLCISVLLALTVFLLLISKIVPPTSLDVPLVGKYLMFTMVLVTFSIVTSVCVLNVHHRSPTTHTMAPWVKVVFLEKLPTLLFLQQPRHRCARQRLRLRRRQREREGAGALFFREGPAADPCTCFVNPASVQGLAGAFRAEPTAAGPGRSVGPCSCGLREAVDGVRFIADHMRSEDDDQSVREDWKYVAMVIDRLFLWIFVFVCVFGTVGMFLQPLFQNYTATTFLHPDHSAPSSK
How it was run: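 Rat cerebral cortex homogenate (3 mg wet weight, washed three times) in 50 mM Tris pH 7.4 with NaCl, KCl, CaCl2, MgCl2. 4 h at room temperature. Filtration onto polyethylenimine-soaked GF/B, scintillation counting. Ki from IC50 by Cheng-Prusoff.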

[5] = tested on: Mus musculus; assay: Inhibition of nicotine-induced antinociception in mouse assessed as reaction time taken to jump or lick paw at 100 ug/kg after 5 mins by hot plate test; assay type: functional
[6] = target: Neuronal acetylcholine receptor subunit alpha-7 (Rattus norvegicus, UniProt Q05941); assay: Displacement of [3H]iodo-MLA from alpha7 nAChR in rat cerebral cortex after 2 hrs by scintillation counting; assay type: tissue-based
Sequence of Neuronal acetylcholine receptor subunit alpha-7 (Q05941 whole entry): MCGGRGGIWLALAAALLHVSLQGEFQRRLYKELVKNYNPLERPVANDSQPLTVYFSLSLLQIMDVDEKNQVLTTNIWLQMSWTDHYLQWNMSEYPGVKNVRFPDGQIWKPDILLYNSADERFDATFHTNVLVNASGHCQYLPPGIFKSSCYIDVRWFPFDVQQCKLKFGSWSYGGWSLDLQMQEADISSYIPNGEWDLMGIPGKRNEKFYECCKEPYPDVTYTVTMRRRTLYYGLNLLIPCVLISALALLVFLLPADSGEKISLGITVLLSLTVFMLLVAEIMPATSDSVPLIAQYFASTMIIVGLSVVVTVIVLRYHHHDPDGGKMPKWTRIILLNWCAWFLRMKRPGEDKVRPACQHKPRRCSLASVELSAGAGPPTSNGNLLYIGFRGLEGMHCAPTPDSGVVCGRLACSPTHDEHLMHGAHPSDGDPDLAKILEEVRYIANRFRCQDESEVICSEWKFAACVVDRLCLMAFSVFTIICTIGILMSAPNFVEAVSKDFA
How it was run: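 Washed rat cerebral cortex homogenate (3 mg wet weight) in Tris pH 7.4 buffer with salts. 2 h on ice. Nonspecific binding defined with 300 µM (−)-nicotine. Filtered onto BSA-soaked GF/B, then microplate scintillation counting.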

[7] = tested on: Mus musculus; assay: Antinociceptive activity in sc dosed mouse assessed as reaction time taken to jump or lick paw after 5 mins by hot plate test; assay type: functional
How it was run: (§2)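 Mice placed in a glass cylinder on a 55.0 °C hot plate. Two control latencies taken at least 10 min apart; normal latency 8–12 s. Jump or paw lick scored. Tested 5 min after s.c. injection, eight mice per dose. %MPE calculated against a 40 s maximum.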

[8] = tested on: Mus musculus; assay: Inhibition of nicotine-induced antinociception in sc dosed mouse assessed as tail withdrawal latency after 5 mins by tail flick test; assay type: functional
[9] = tested on: Mus musculus; assay: Inhibition of nicotine-induced antinociception in sc dosed mouse assessed as reaction time taken to jump or lick paw after 5 mins by hot plate test; assay type: functional
[10] = tested on: Mus musculus; assay: Antinociceptive activity in mouse assessed as reaction time taken to jump or lick paw at 2 mg/kg, sc after 5 mins by hot plate test; assay type: functional; conditions: route subcutaneous; how it was run: as §2
[11] = tested on: Mus musculus; assay: Antinociceptive activity in mouse at 2 mg/kg, sc after 5 mins by tail flick test; assay type: functional; conditions: route subcutaneous; how it was run: as §1
[12] = tested on: Mus musculus; assay: Inhibition of nicotine-induced antinociception in mouse assessed as reaction time taken to jump or lick paw at 200 ug/kg after 5 mins by hot plate test; assay type: functional
[13] = species: Rattus norvegicus; assay: Selectivity ratio of Ki for rat alpha7 nAChR to Ki for rat alpha4beta2 nAChR
[14] = tested on: Mus musculus; assay: Inhibition of nicotine-induced antinociception in mouse assessed as reaction time taken to jump or lick paw at 50 ug/kg after 5 mins by hot plate test; assay type: functional
[15] = tested on: Mus musculus; assay: Inhibition of nicotine-induced antinociception in mouse assessed as reaction time taken to jump or lick paw at 10000 ug/kg after 5 mins by hot plate test; assay type: functional
[16] = Mus musculus, Tail, sc, 5 min, read-out: ED50

Structure (SMILES): Nc1ccc(-c2cc([C@H]3C[C@@H]4CC[C@H]3N4)cnc2Cl)cc1
- ED50 [1, 16]: 5 mg/kg
- ED50 [2]: 0.52 mg/kg
- ED50 [3]: 1.1 mg/kg
- Ki [4]: 0.034 nM
- inhibition in vivo at 0.1 mg/kg [5]: 0%
- Ki [6]: 234 nM
- ED50 [7]: 4.5 mg/kg
- AD50 [8]: 0.006 mg/kg

Structure (SMILES): CN(C)c1cccc(-c2cc([C@H]3C[C@@H]4CC[C@H]3N4)cnc2Cl)c1
- ED50 [3]: 3.3 mg/kg
- AD50 [9]: 0.56 mg/kg
- Ki [4]: 0.009 nM
- Activity [10]: 0%
- Activity [11]: 0%
- Ki [6]: 1100 nM
- AD50 [8]: 0.02 mg/kg

Structure (SMILES): Clc1ccc([C@@H]2C[C@H]3CC[C@@H]2N3)cn1 (stereo in doubt; (+)-1) [(+)-EPIBATIDINE]
- ED50 [1, 16]: 0.0061 mg/kg
- ED50 [2]: 0.001 mg/kg
- ED50 [3]: 0.004 mg/kg
- ED50 [7]: 0.004 mg/kg

Structure (SMILES): Clc1ncc([C@H]2C[C@@H]3CC[C@H]2N3)cc1-c1cccc(Br)c1
- ED50 [1, 16]: 0.54 mg/kg
- ED50 [2]: 0.11 mg/kg
- ED50 [3]: 0.67 mg/kg
- AD50 [9]: 0.22 mg/kg
- Ki [4]: 0.016 nM
- Ki [6]: 85 nM
- ED50 [7]: 2.2 mg/kg
- AD50 [8]: 0.01 mg/kg

Structure (SMILES): Nc1cccc(-c2cc([C@H]3C[C@@H]4CC[C@H]3N4)cnc2Cl)c1
- ED50 [1, 16]: 0.34 mg/kg
- ED50 [2]: 0.03 mg/kg
- ED50 [3]: 0.31 mg/kg
- AD50 [9]: 0.026 mg/kg
- Ki [4]: 0.017 nM
- Ki [6]: 256 nM
- ED50 [7]: 0.3 mg/kg
- AD50 [8]: 0.00014 mg/kg

Structure (SMILES): Clc1ccc(-c2cc([C@H]3C[C@@H]4CC[C@H]3N4)cnc2Cl)cc1
- ED50 [1, 16]: 2.6 mg/kg
- ED50 [2]: 0.53 mg/kg
- ED50 [3]: 0.89 mg/kg
- Ki [4]: 0.039 nM
- inhibition in vivo at 0.1 mg/kg [5]: 10%
- Ki [6]: 209 nM
- ED50 [7]: 2 mg/kg
- AD50 [8]: 0.001 mg/kg

Structure (SMILES): COc1ccc(-c2cc([C@H]3C[C@@H]4CC[C@H]3N4)cnc2Cl)cc1
- ED50 [1, 16]: 2.36 mg/kg
- ED50 [2]: 0.43 mg/kg
- ED50 [3]: 0.79 mg/kg
- inhibition in vivo at 0.2 mg/kg [12]: 10%
- Ki [4]: 0.022 nM
- Ki [6]: 175 nM
- ED50 [7]: 1.1 mg/kg
- AD50 [8]: 0.01 mg/kg

Structure (SMILES): Clc1ccc([C@@H]2C[C@H]3CC[C@@H]2N3)cn1 (stereo in doubt; (-)-1) [(+)-EPIBATIDINE]
- ED50 [1]: 0.0066 mg/kg

Structure (SMILES): Clc1cccc(-c2cc([C@H]3C[C@@H]4CC[C@H]3N4)cnc2Cl)c1
- ED50 [1, 16]: 3.4 mg/kg
- ED50 [2]: 0.06 mg/kg
- ED50 [3]: 0.38 mg/kg
- Ratio Ki [13]: 2000
- AD50 [9]: 0.08 mg/kg
- Ki [4]: 0.013 nM
- Ki [6]: 30.5 nM
- ED50 [7]: 4.2 mg/kg
- AD50 [8]: 0.0022 mg/kg

Structure (SMILES): Fc1cccc(-c2cc([C@H]3C[C@@H]4CC[C@H]3N4)cnc2Cl)c1
- ED50 [1, 16]: 1 mg/kg
- ED50 [2]: 0.07 mg/kg
- ED50 [3]: 0.19 mg/kg
- AD50 [9]: 0.086 mg/kg
- Ki [4]: 0.012 nM
- Ki [6]: 250 nM
- ED50 [7]: 0.43 mg/kg
- AD50 [8]: 0.0039 mg/kg

Structure (SMILES): O=[N+]([O-])c1ccc(-c2cc([C@H]3C[C@@H]4CC[C@H]3N4)cnc2Cl)cc1
- ED50 [1, 16]: 0.46 mg/kg
- ED50 [2]: 0.24 mg/kg
- ED50 [3]: 0.23 mg/kg
- Ki [4]: 0.015 nM
- inhibition in vivo at 0.05 mg/kg [14]: 17%
- Ki [6]: 250 nM
- ED50 [7]: 0.38 mg/kg
- AD50 [8]: 0.007 mg/kg

Structure (SMILES): O=[N+]([O-])c1cccc(-c2cc([C@H]3C[C@@H]4CC[C@H]3N4)cnc2Cl)c1
- ED50 [1, 16]: 4.6 mg/kg
- ED50 [2]: 0.9 mg/kg
- ED50 [3]: 1.4 mg/kg
- AD50 [9]: 0.18 mg/kg
- Ki [4]: 0.008 nM
- Ki [6]: 229 nM
- ED50 [7]: 3.2 mg/kg
- AD50 [8]: 0.00025 mg/kg

Structure (SMILES): COc1cccc(-c2cc([C@H]3C[C@@H]4CC[C@H]3N4)cnc2Cl)c1
- ED50 [1, 16]: 0.7 mg/kg
- ED50 [2]: 0.2 mg/kg
- ED50 [3]: 0.7 mg/kg
- Ki [4]: 0.019 nM
- inhibition in vivo at 0.1 mg/kg [5]: 0%
- Ki [6]: 558 nM
- ED50 [7]: 0.8 mg/kg
- AD50 [8]: 0.029 mg/kg

Structure (SMILES): Fc1ccc(-c2cc([C@H]3C[C@@H]4CC[C@H]3N4)cnc2Cl)cc1
- ED50 [1, 16]: 2.48 mg/kg
- ED50 [2]: 0.33 mg/kg
- ED50 [3]: 0.33 mg/kg
- Ki [4]: 0.017 nM
- inhibition in vivo at 0.1 mg/kg [5]: 30%
- Ki [6]: 309 nM
- ED50 [7]: 1.27 mg/kg
- AD50 [8]: 0.0005 mg/kg

Structure (SMILES): Clc1ncc([C@H]2C[C@@H]3CC[C@H]2N3)cc1-c1ccccc1
- ED50 [1, 16]: 0.7 mg/kg
- ED50 [2]: 0.35 mg/kg
- ED50 [3]: 0.4 mg/kg
- inhibition in vivo at 10 mg/kg [15]: 30%
- Ki [4]: 0.021 nM
- Ki [6]: 260 nM
- ED50 [7]: 1 mg/kg
- AD50 [8]: 0.28 mg/kg

Structure (SMILES): c1cnc2cc3c(cc2n1)[C@@H]1CNC[C@H]3C1
- Activity [1]: inactive
- Activity [7]: inactive

Structure (SMILES): CN1CCC[C@H]1c1cccnc1 [NICOTINE]
- ED50 [1, 16]: 1.3 mg/kg
- ED50 [2]: 0.5 mg/kg
- ED50 [3]: 1 mg/kg
- ED50 [7]: 0.65 mg/kg
